For orientation: AUC(0-t) means the area under the concentration-time curve up to a stated or last time point. Low readings indicate low exposure, high ones high exposure. Usually GI50 stands for the concentration giving 50% growth inhibition. A higher GI50 goes with less potent growth inhibition.

A short description of series [1]: Growth inhibition of human RPMI8226 cells assessed as cell growth at 10 uM incubated for 48 hrs by sulforhodamine B assay relative to control. The class given is functional. The note with it: RPMI-8226, 48 h, read-out: Activity. A digest of the protocol: (§1)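 Run in the standard NCI 60-cell-line screen. Cells were exposed to drug for two days, and the read-out was sulforhodamine B staining. Compound was tested at a single final concentration of 10 µM in every line, and results are reported as growth percent.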

A further series concerns NCI-H460. As to the kind of experiment: Growth inhibition of human NCI-H460 cells assessed as cell growth at 10 uM incubated for 48 hrs by sulforhodamine B assay relative to control. The class given is functional. Conditions: NCI-H460, 48 h, read-out: Activity. A digest of the protocol: as §1
Series [2] in a line: Growth inhibition of human SF539 cells assessed as cell growth at 10 uM incubated for 48 hrs by sulforhodamine B assay relative to control. The format is functional. The note with it: SF-539, 48 h, read-out: Activity. The procedure, abridged: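 Single-dose screen in the NCI 60-cell-line panel at one final concentration of 10 µM. Two-day drug exposure with a sulforhodamine B endpoint. Values are growth percent for each cell line.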

The nature of series [3]: AUClast in mouse at 20 mg/kg, po administered through gavage up to 8 hrs by LC-MS/MS analysis. The format is ADME, organism-based. The arrangement: time < 8 hr, dose 20 mg/kg, route oral. The note with it: in vivo. A digest of the protocol: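 Mice received 20 mg/kg by oral gavage as a 20 mg/mL solution in Labrasol. Two mice were sacrificed at each of 5 min, 15 min, 1 h, 4 h and 8 h, ten mice in total. Plasma was precipitated with acetonitrile containing lorazepam internal standard and analysed by C18 UPLC-MS/MS, calibrated over 5-500 ng/mL. AUClast was calculated from these time points.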

Series [4] has as its target Protein kinase C (PKC) (Homo sapiens) (UniProt O94806+P41743+P17252+P05129+Q05655+P05771+Q05513+Q02156+P24723+Q15139+Q04759). As to the kind of experiment: Activation of PKC in human 786-0 cells at 1 uM. The class given is cell-based.
For series [5], the system named is EKVX. As to the kind of experiment: Growth inhibition of human EKVX cells assessed as cell growth at 10 uM incubated for 48 hrs by sulforhodamine B assay relative to control. The class given is functional. Conditions: read-out: Activity. The procedure, abridged: as §1
Series [6] concerns EKVX. As to the kind of experiment: Growth inhibition of human EKVX cells incubated for 48 hrs by sulforhodamine B assay. The format is functional. The procedure, abridged: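 Run in the NCI 60-cell-line protocol, with 2-day drug exposure and sulforhodamine B read-out. Dose-response testing used five 10-fold dilutions starting from a high concentration of 100 µM.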
(In SRB staining, fixed cells bind dye roughly in proportion to their protein.)

The nature of series [7]: Toxicity in po dosed mouse administered through gavage. The class given is organism-based. Conditions: in vivo.
A short description of series [8]: Plasma concentration in mouse at 100 mg/kg, po administered through gavage after 30 mins by LC-MS/MS analysis. The format is ADME, organism-based. A digest of the protocol: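 Oral gavage to mice in Labrasol vehicle (compound dissolved directly at 20 mg/mL); dose groups 5, 10, 50 and 100 mg/kg. Plasma sampled 30 min after dosing. Analysis by HPLC-MS/MS: acetonitrile protein precipitation with lorazepam internal standard, C18 UPLC column, calibration range 5-500 ng/mL.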

A short description of series [9]: Plasma concentration in mouse at 20 mg/kg, po administered through gavage after 0.083 hrs by LC-MS/MS analysis. The format is ADME, organism-based. A digest of the protocol:
(§2)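 Ten mice given 20 mg/kg by oral gavage in Labrasol (20 mg/mL solution). Two mice sacrificed at each of 5 min, 15 min, 1 h, 4 h and 8 h. Plasma measured by LC-MS/MS after acetonitrile precipitation with lorazepam internal standard on a C18 UPLC column (calibration 5-500 ng/mL). Mean of two animals per time point.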

Series [10] can be described thus: Plasma concentration in mouse at 20 mg/kg, po administered through gavage after 0.25 hrs by LC-MS/MS analysis. The class given is ADME, organism-based. A digest of the protocol: as §2
The nature of series [11]: Plasma concentration in mouse at 20 mg/kg, po administered through gavage after 1 hr by LC-MS/MS analysis. The format is ADME, organism-based. The procedure, abridged: as §2
A short description of series [12]: Plasma concentration in mouse at 20 mg/kg, po administered through gavage after 4 hrs by LC-MS/MS analysis. The format is ADME, organism-based. The procedure, abridged: as §2
The nature of series [13]: Plasma concentration in mouse at 20 mg/kg, po administered through gavage after 8 hrs by LC-MS/MS analysis. The class given is ADME, organism-based. The procedure, abridged: as §2

Structures are written as SMILES. Activity calls are given as the source filed them. The calls are words filed in the database; no cut-off is given here.

As to `CC(C)[C@@]12C[C@@H](NC(=O)CO)[C@@](C)(O1)[C@@H]1CC[C@@H](C)[C@H]1[C@@H]2OC(=O)/C=C/C1CCCCC1`, the growth at 10 µM is 134% in series [1] and 103% with NCI-H460.

As for `CC(C)[C@@]12C[C@@H](NC(=O)CO)[C@@](C)(O1)[C@@H]1CC[C@@H](C)[C@H]1[C@@H]2OC(=O)c1ccc2ccccc2c1`, the growth at 10 µM is 84.6% in series [2], 67.6% in series [1] and 92.6% with NCI-H460.

On to `CC(C)[C@@]12C[C@@H](NC(=O)CF)[C@@](C)(O1)[C@@H]1CC[C@@H](C)[C@H]1[C@@H]2OC(=O)/C=C/c1ccccc1`, for which the growth at 10 µM is 87.9% in series [2], 94.3% in series [1] and 104% with NCI-H460.

Consider `C/C(=C\C(=O)O[C@H]1[C@@H]2[C@H](C)CC[C@H]2[C@]2(C)O[C@@]1(C(C)C)C[C@H]2NC(=O)CO)c1ccccc1`, for which the growth at 10 µM in series [2] stood at 91.2%; in the series with NCI-H460, 106%.

In series [3], `CC(C)[C@@]12C[C@@H](NC(=O)CO)[C@@](C)(O1)[C@@H]1CC[C@@H](C)[C@H]1[C@@H]2OC(=O)/C=C/c1ccccc1` had an AUC(0-t) at 8 h of 524 ng·h/mL. The outcome in series [4] was inactive. The growth at 10 µM in series [2] is 97.2%; in the series on EKVX [5] it was 69%; in series [1], 90.6%; in the series with NCI-H460, 108%. In the series on EKVX [6], this compound gave a 50% growth inhibitory concentration (GI50) of 11.2 µM. Moreover, the CC50 in the series on EKVX [6] (read-out: pLC50 (the source's name) (converted)) was more than 50.1 µM. Besides, the TGI in the series with EKVX [6] (read-out: pTGI) is more than 50.1 µM. In addition, in series [7], the MTD was determined as 50 mg/kg. In [8], this compound showed a concentration at 0.5 h not above 700 ng/mL. Also, the concentration at 0.083 h in series [9] is 10 ng/mL. Moreover, the concentration at 0.25 h in series [10] is 40.7 ng/mL. In series [11], this compound returned a concentration at 1 h of 73.2 ng/mL. Moreover, in series [12], the concentration at 4 h was found to be 59 ng/mL. Besides, the concentration at 8 h in [13] was found to be 67.8 ng/mL.

Source of the values: ChEMBL document CHEMBL3804761, “Synthesis of a stable and orally bioavailable englerin analogue” (Bioorg Med Chem Lett, 2016).
